Measured values reported in ChEMBL document CHEMBL3822422, “Discovery of the First α-Amino-3-hydroxy-5-methyl-4-isoxazolepropionic Acid (AMPA) Receptor Antagonist Dependent upon Transmembrane AMPA Receptor Regulatory Protein (TARP) γ-8” (J Med Chem, 2016).

Experiments:
[1] = Toxicity in po dosed Sprague-Dawley rat assessed as motor impairment by inverted screen test; assay type: organism-based; conditions: in vivo
How it was run: (§1)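 Rats given compound orally (10 or 100 mg/kg), scored on inverted screen for motor impairment; plasma exposure measured; ≥4 rats/group, mean ± SEM; TD50 used with PTZ ED50 for protective index.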

Glutamate receptor 1 [2] = molecular target: T1, Glutamate receptor 1 (Homo sapiens, UniProt P42261); test: Antagonist activity at human iGluA1 receptor flop isoform expressed in CHO-S cells coexpressing TARP gamma-8 and human EAAT3 assessed as inhibition of glutamate-induced increase in intracellular calcium levels after 2 mins followed by cyclothiazide/glutamate addition by fluo-4 AM dye based fluorescence imaging plate reader method; assay type: cell-based
How it was run: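 Transiently transfected CHO-S cells (human GluA1Q flop with TARP γ-8 and human EAAT3, DNA ratio 2:3), frozen, thawed, plated overnight at 37 °C; Fluo-4 AM loading 2 h at 22 °C. Compound added, then 2 min later glutamate (5 μM final); cyclothiazide (20 μM) plus glutamate (45 μM) 2 min after. FLIPR Ca2+ read; inhibition relative to 167 μM nonselective antagonist and buffer baseline; four-parameter logistic IC50; mean ± SEM, n ≥ 2.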

Glutamate receptor 1 [3] = molecular target: T1, Glutamate receptor 1; test: Antagonist activity at human iGluA1 receptor flop isoform expressed in CHO-S cells coexpressing TARP gamma-2 assessed as inhibition of glutamate-induced increase in intracellular calcium levels after 2 mins followed by cyclothiazide/glutamate addition by fluo-4 AM dye based fluorescence imaging plate reader method; assay type: cell-based
Glutamate receptor 1 [4] = molecular target: T1, Glutamate receptor 1; test: Antagonist activity at human iGluA1 receptor flip isoform expressed in CHO-S cells assessed as inhibition of glutamate-induced increase in intracellular calcium levels after 2 mins followed by cyclothiazide/glutamate addition by fluo-4 NW dye based fluorescence imaging plate reader method; assay type: cell-based
[5] = AUC in rat at 1 mg/kg, iv; assay type: ADME, organism-based; conditions: in vivo
How it was run: (§2)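 Rats dosed 1 mg/kg iv or 3 mg/kg po; plasma concentration–time profiles give AUC, CL, Vdss, Cmax, Tmax and absolute oral bioavailability; mean and SEM, n = 3.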

[6] = Clearance in rat; assay type: ADME, organism-based; conditions: in vivo
Cytochrome P450 1A2 = molecular target: T2, Cytochrome P450 1A2 (Homo sapiens, UniProt P05177); test: Inhibition of human CYP1A2; assay type: ADME
T2 sequence (P05177 whole entry): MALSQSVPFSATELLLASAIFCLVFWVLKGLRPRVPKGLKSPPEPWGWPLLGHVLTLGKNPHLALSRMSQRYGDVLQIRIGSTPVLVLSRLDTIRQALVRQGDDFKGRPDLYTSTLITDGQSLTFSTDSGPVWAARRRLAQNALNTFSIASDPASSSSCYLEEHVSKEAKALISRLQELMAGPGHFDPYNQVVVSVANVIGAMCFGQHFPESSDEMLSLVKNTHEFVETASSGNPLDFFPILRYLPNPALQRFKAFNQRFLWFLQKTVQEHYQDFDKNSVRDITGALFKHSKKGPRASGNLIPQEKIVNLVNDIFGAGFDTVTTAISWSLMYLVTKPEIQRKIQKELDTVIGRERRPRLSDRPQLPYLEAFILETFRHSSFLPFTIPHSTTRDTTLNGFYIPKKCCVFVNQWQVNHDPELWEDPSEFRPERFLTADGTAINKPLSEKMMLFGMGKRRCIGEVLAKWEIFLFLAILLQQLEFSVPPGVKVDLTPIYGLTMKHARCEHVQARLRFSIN

Rattus norvegicus [7] = test: Anticonvulsant activity in po dosed Sprague-Dawley rat assessed as inhibition of pentylenetetrazole-induced clonic convulsions administered 30 mins prior to PTZ dosing measured over 30 mins; assay type: functional
[8] = Oral bioavailability in rat at 3 mg/kg; assay type: ADME, organism-based; conditions: in vivo; how it was run: as §2
[9] = Volume of distribution at steady state in rat at 1 mg/kg, iv; assay type: ADME, organism-based; conditions: in vivo, read-out: Vdss; how it was run: as §2
[10] = Clearance in rat at 1 mg/kg, iv; assay type: ADME, organism-based; conditions: in vivo; how it was run: as §2
[11] = AUC in rat at 3 mg/kg, po; assay type: ADME, organism-based; conditions: in vivo; how it was run: as §2
[12] = Tmax in rat at 3 mg/kg, po; assay type: ADME, organism-based; conditions: in vivo; how it was run: as §2
[13] = Cmax in rat at 3 mg/kg, po; assay type: ADME, organism-based; design: dose 3 mg/kg, route oral; conditions: in vivo; how it was run: as §2
Rattus norvegicus [14] = organism: Rattus norvegicus; test: Potency index, ratio of perampanel ED50 to compound ED50 for inhibition of pentylenetetrazole-induced clonic convulsions in Sprague-Dawley rat; assay type: functional
Rattus norvegicus [15] = test: Anticonvulsant activity in po dosed Sprague-Dawley rat assessed as inhibition of pentylenetetrazole-induced clonic convulsions at 1 mg/kg administered 30 mins prior to PTZ dosing measured over 30 mins; assay type: functional
Rattus norvegicus [16] = test: Anticonvulsant activity in po dosed Sprague-Dawley rat assessed as inhibition of pentylenetetrazole-induced clonic convulsions at 3 mg/kg administered 30 mins prior to PTZ dosing measured over 30 mins; assay type: functional
Rattus norvegicus [17] = test: Anticonvulsant activity in po dosed Sprague-Dawley rat assessed as inhibition of pentylenetetrazole-induced clonic convulsions at 10 mg/kg administered 30 mins prior to PTZ dosing measured over 30 mins; assay type: functional
Plasma [18] = test: Plasma concentration in Sprague-Dawley rat at 30 mg/kg, po; assay type: ADME, organism-based; conditions: in vivo
Plasma [19] = test: Plasma concentration in Sprague-Dawley rat at 1 mg/kg, po; assay type: ADME, organism-based; conditions: in vivo
Plasma [20] = test: Plasma concentration in Sprague-Dawley rat at 3 mg/kg, po; assay type: ADME, organism-based; conditions: in vivo
Plasma [21] = test: Plasma concentration in Sprague-Dawley rat at 10 mg/kg, po; assay type: ADME, organism-based; conditions: in vivo
Rattus norvegicus [22] = test: Receptor occupancy at TARP gamma-8 containing AMPA receptor in Sprague-Dawley rat at 1 mg/kg, po administered 30 mins prior to addition of 6-[2-Ethoxyethyl-[4-(2-pyridyl)thiazol-2-yl]amino]-3H-1,3-benzothiazol-2-one measured after 40 mins by […]; assay type: functional
Rattus norvegicus [23] = test: Receptor occupancy at TARP gamma-8 containing AMPA receptor in Sprague-Dawley rat at 3 mg/kg, po administered 30 mins prior to addition of 6-[2-Ethoxyethyl-[4-(2-pyridyl)thiazol-2-yl]amino]-3H-1,3-benzothiazol-2-one measured after 40 mins by […]; assay type: functional
Rattus norvegicus [24] = test: Receptor occupancy at TARP gamma-8 containing AMPA receptor in Sprague-Dawley rat at 10 mg/kg, po administered 30 mins prior to addition of 6-[2-Ethoxyethyl-[4-(2-pyridyl)thiazol-2-yl]amino]-3H-1,3-benzothiazol-2-one measured after 40 mins by […]; assay type: functional
Rattus norvegicus [25] = test: Receptor occupancy at TARP gamma-8 containing AMPA receptor in Sprague-Dawley rat at 30 mg/kg, po administered 30 mins prior to addition of 6-[2-Ethoxyethyl-[4-(2-pyridyl)thiazol-2-yl]amino]-3H-1,3-benzothiazol-2-one measured after 40 mins by […]; assay type: functional
Brain [26] = test: Drug uptake in Sprague-Dawley rat brain at 1 mg/kg, po; assay type: ADME, organism-based; conditions: in vivo
How it was run: (§3)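 Rats dosed orally 1–30 mg/kg 30 min before iv bolus of non-radiolabelled tracer; brain taken 40 min after tracer; tracer in hippocampus (total binding) and cerebellum (null region) quantified by LC-MS/MS; occupancy by ratio method; brain exposure measured; n = 4 per group, mean ± SEM.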

Brain [27] = test: Drug uptake in Sprague-Dawley rat brain at 3 mg/kg, po; assay type: ADME, organism-based; conditions: in vivo; how it was run: as §3
Brain [28] = test: Drug uptake in Sprague-Dawley rat brain at 10 mg/kg, po; assay type: ADME, organism-based; conditions: in vivo; how it was run: as §3
Brain [29] = test: Drug uptake in Sprague-Dawley rat brain at 30 mg/kg, po; assay type: ADME, organism-based; conditions: in vivo; how it was run: as §3
Plasma [30] = test: Plasma concentration in Sprague-Dawley rat at 100 mg/kg, po; assay type: ADME, organism-based; conditions: in vivo; how it was run: as §1
Rattus norvegicus [31] = test: Toxicity in Sprague-Dawley rat assessed as motor impairment up to 100 mg/kg, po by inverted screen test; assay type: organism-based; conditions: in vivo; how it was run: as §1
Rattus norvegicus [32] = test: Protective index, ratio of TD50 for motor impairment to ED50 for inhibition of pentylenetetrazole-induced clonic convulsions in po dosed Sprague-Dawley rat
How it was run: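 PI = inverted screen TD50 divided by PTZ ED50. For the ED50, rats were dosed orally 30 min before PTZ (35 mg/kg, sc), with n = 10 per group. Read-out was % block of clonic convulsions; ED50 given with 95% confidence limits.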

T1 sequence (P42261 whole entry, canonical isoform): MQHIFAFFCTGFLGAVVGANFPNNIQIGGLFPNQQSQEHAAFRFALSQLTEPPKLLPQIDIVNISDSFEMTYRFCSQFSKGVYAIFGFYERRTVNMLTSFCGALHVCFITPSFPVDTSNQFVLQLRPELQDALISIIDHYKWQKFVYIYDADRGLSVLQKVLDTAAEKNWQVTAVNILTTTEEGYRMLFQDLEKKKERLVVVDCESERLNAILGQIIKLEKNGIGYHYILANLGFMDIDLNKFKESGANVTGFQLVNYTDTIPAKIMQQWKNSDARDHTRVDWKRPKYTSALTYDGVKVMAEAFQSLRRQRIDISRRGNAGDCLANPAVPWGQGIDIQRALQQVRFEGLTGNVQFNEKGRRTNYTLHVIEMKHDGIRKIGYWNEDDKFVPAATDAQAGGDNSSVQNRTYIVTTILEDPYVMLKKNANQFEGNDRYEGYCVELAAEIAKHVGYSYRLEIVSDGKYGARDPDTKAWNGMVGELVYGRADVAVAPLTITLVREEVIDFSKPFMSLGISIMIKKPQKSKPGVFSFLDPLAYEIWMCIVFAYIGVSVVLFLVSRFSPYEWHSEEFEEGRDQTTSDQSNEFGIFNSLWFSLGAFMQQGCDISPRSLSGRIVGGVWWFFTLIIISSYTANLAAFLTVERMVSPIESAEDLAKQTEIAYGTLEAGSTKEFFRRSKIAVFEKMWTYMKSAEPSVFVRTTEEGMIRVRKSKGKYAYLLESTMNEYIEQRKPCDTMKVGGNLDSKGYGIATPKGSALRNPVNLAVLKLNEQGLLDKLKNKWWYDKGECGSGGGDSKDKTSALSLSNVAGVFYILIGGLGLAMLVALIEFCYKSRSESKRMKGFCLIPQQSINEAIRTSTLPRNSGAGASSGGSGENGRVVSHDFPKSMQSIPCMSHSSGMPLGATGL

SMILES: C[C@@H](c1ccc2[nH]c(=O)sc2c1)c1ccn(-c2ccc(OCCO)cn2)n1
- TD50 [1]: 3.8 mg/kg
- IC50 (Glutamate receptor 1 [2]): 0.0653 µM
- IC50 (Glutamate receptor 1 [3]): 68.5 µM
- IC50 (Glutamate receptor 1 [4]): 83.3 µM
- AUC [5]: 1470 ng·h/mL
- clearance [6]: 11.4 mL/min/kg
- IC50 (Cytochrome P450 1A2): > 10 µM
- ED50 (Rattus norvegicus [7]): 1.7 mg/kg
- inhibition (Rattus norvegicus [7]): Dose-dependent effect
- bioavailability [8]: 97%
- Vd [9]: 1.28 L/kg
- clearance [10]: 11.4 mL/min/kg
- AUC [11]: 4220 ng·h/mL
- Tmax [12]: 1.3 h
- Cmax [13]: 628 ng/mL
- Ratio ED50 (Rattus norvegicus [14]): 10
- inhibition in vivo at 1 mg/kg (Rattus norvegicus [15]): 40%
- inhibition in vivo at 3 mg/kg (Rattus norvegicus [16]): 80%
- inhibition in vivo at 10 mg/kg (Rattus norvegicus [17]): 100%
- Cp (Plasma [18]): 1780 ng/mL
- Cp (Plasma [19]): 377 ng/mL
- Cp (Plasma [20]): 1269 ng/mL
- Cp (Plasma [21]): 3360 ng/mL
- Occ (Rattus norvegicus [22]): 45%
- Occ (Rattus norvegicus [23]): 69%
- Occ (Rattus norvegicus [24]): 68%
- Occ (Rattus norvegicus [25]): 96%
- Drug uptake (Brain [26]): 133 ng/g
- Drug uptake (Brain [27]): 477 ng/g
- Drug uptake (Brain [28]): 1526 ng/g
- Drug uptake (Brain [29]): 2400 ng/g
- Cp (Plasma [30]): 8342 ng/mL
- Activity (Rattus norvegicus [31]): Non-toxic
- Ratio TD50/ED50 (Rattus norvegicus [32]): >58
